The text below walks through data of ChEMBL document CHEMBL4041497, “Isolation of Phorbol Esters from Euphorbia grandicornis and Evaluation of Protein Kinase C- and Human Platelet-Activating Effects of Euphorbiaceae Diterpenes” (J Nat Prod, 2016).

Calls of active or inactive are those of the source. The rule behind the calls is not given here.

One assay concerns the target Protein kinase C (PKC). The assay can be described thus: Activation of PKC in human platelet assessed as induction of platelet aggregation measured within 15 mins by tribidimetric method.
The target in assay [1] is T1, Protein kinase C (PKC) (Homo sapiens) (UniProt O94806+P41743+P17252+P05129+Q05655+P05771+Q05513+Q02156+P24723+Q15139+Q04759). The assay can be described thus: Activation of PKC in human platelet assessed as induction of platelet aggregation at 10 uM measured within 15 mins by tribidimetric method. The method, boiled down:
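Washed human platelets in Tyrode's solution (2 mM Ca2+, 11.1 mM glucose, 3.5 mg/mL BSA) at 3 × 10^8 platelets/mL, prewarmed 3 min at 37 °C, then given compound or DMSO vehicle with fast shaking (20 Hz) at 37 °C. Aggregation read turbidimetrically as maximal rise in light transmission at 450 nm within 15 min. Means ± SEM, n = 3.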

Assay [2] deals with T1, Protein kinase C (PKC) (Homo sapiens). As to the kind of experiment: Activation of PKC in human platelet assessed as reduction in phosphorylation of VASP at 0.1 uM in presence of PKCalpha/beta inhibitor Go6976 measured after 10 mins by Western blot analysis. The method, boiled down:
(§1)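 Human platelets were pretreated 1 min with Go6976 1 μM or DMSO vehicle, then stimulated with compound. Lysates were made in 2× SDS sample buffer and boiled, then run on SDS-PAGE and nitrocellulose blots. Probes were phospho-specific antibodies (PKC substrates, Akt Ser308, MARCKS, VASP, p38) with chemiluminescent detection. GAPDH was the loading control.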

In assay [3] the target is Protein kinase C beta type (Homo sapiens) (UniProt P05771). The assay can be described thus: Induction of PKC-beta1 translocation from cytosol to plasma membrane in human platelet at 0.1 uM measured after 1 min by Western blot analysis. The method, boiled down: (§2)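 Platelets were treated with compound for 1 min, then lysed with 0.1% digitonin (4 °C, 3 min) and spun at 14 000 rpm for 10 min; the supernatant was the cytosol. The pellet was extracted with 1% Triton X-100 and respun; that supernatant was the membrane fraction. Both fractions were immunoblotted for PKC-α, -β, -δ and -θ.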

Assay [4] deals with T1, Protein kinase C (PKC) (Homo sapiens). The assay can be described thus: Activation of PKC in human platelet assessed as reduction in phosphorylation of PKC substrates at 0.1 uM in presence of PKCalpha/beta inhibitor Go6976 measured after 10 mins by Western blot analysis. The method, boiled down: as §1
In assay [5] the target is Protein kinase C theta type (Homo sapiens) (UniProt Q04759). The assay can be described thus: Induction of PKC-theta translocation from cytosol to plasma membrane in human platelet at 0.1 uM measured after 1 min by Western blot analysis. The method, boiled down:
as §2

Assay [6] concerns the target T1, Protein kinase C (PKC) (Homo sapiens). The assay can be described thus: Activation of PKC in human platelet assessed as phosphorylation of PKC substrates at 0.1 uM measured after 10 mins by Western blot analysis. The procedure, abridged: (§3)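 Washed human platelets were prewarmed 3 min at 37 °C and exposed to compound for 10 min. They were lysed directly in 2× SDS sample buffer and boiled 5 min, then run on SDS-PAGE. Immunoblots used phospho-specific antibodies (phospho-Ser PKC substrate, p-Akt Ser308, p-ERK, p-p38, p-VASP, p-PKD, p-MARCKS) with HRP anti-rabbit and chemiluminescence. GAPDH served as loading control.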

Assay [7] has the same target. As to the kind of experiment: Activation of PKC in human platelet assessed as reduction in phosphorylation of AKT at ser-308 at 0.1 uM in presence of PKCalpha/beta inhibitor Go6976 measured after 10 mins by Western blot analysis. The method, boiled down: as §1
For assay [8] the target is unchanged. As to the kind of experiment: Activation of PKC in human platelet assessed as phosphorylation of PKD at 0.1 uM measured after 10 mins by Western blot analysis. The method, boiled down:
as §3

Assay [9] shares this target. The assay can be described thus: Activation of PKC in human platelet assessed as phosphorylation of AKT at ser-308 at 0.1 uM measured after 10 mins by Western blot analysis. The method, boiled down:
as §3

For assay [10] the target is unchanged. The assay can be described thus: Activation of PKC in human platelet assessed as increase in platelet secretion by measuring ATP release at 0.1 uM in presence of PKC inhibitor GF109203X measured after 5 mins by luciferin-luciferase assay. The procedure, abridged:
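Washed human platelets at 3 × 10^8/mL in Tyrode's with Ca2+ 2 mM, glucose 11.1 mM and BSA 3.5 mg/mL. Prewarmed 3 min at 37 °C, then preincubated 3 min with GF109203X 1 μM before compound. After 5 min at 37 °C, spun at 4 °C; supernatant ATP measured by luciferin–luciferase bioluminescence. Means ± SEM, n = 3.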

For assay [11] the target is unchanged. As to the kind of experiment: Activation of PKC in human platelet assessed as increase in platelet secretion by measuring ATP release at 0.1 uM in presence of PKCalpha/beta inhibitor Go6976 measured after 5 mins by luciferin-luciferase assay. The method, boiled down: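 Washed human platelets at 3 × 10^8/mL in Tyrode's with Ca2+ 2 mM, glucose 11.1 mM and BSA 3.5 mg/mL. Pretreated 1 min with Go6976 1 μM or DMSO vehicle, then compound added. After 5 min at 37 °C, centrifuged at 4 °C; supernatant ATP quantified by luciferin–luciferase assay. Means ± SEM, n = 3.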

In assay [12] the target is Protein kinase C delta type (Homo sapiens) (UniProt Q05655). As to the kind of experiment: Induction of PKC-delta translocation from cytosol to plasma membrane in human platelet at 0.1 uM measured after 1 min by Western blot analysis. The method, boiled down: as §2
Assay [13] addresses T1, Protein kinase C (PKC) (Homo sapiens). The assay can be described thus: Activation of PKC in human platelet assessed as increase in platelet secretion by measuring ATP release at 0.1 uM measured after 5 mins by luciferin-luciferase assay. The procedure, abridged:
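Tyrode's-suspended washed human platelets (3 × 10^8/mL; Ca2+ 2 mM, glucose 11.1 mM, BSA 3.5 mg/mL). Prewarmed 3 min at 37 °C, then incubated 5 min at 37 °C with compound or DMSO vehicle. Spun 1 min at 4 °C; released ATP in supernatant read by luciferin–luciferase reaction. Means ± SEM, n = 3.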

For assay [14] the target is unchanged. The assay can be described thus: Activation of PKC in human platelet assessed as reduction in phosphorylation of p38 at 0.1 in presence of PKCalpha/beta inhibitor Go6976 measured after 10 mins by Western blot analysis. The procedure, abridged: as §1
For assay [15] the target is unchanged. The assay can be described thus: Activation of PKC in human platelet assessed as phosphorylation of ERK at 0.1 uM measured after 10 mins by Western blot analysis. The method, boiled down: as §3
Assay [16] shares this target. As to the kind of experiment: Activation of PKC in human platelet assessed as reduction in phosphorylation of MARCK at 0.1 uM in presence of PKCalpha/beta inhibitor Go6976 measured after 10 mins by Western blot analysis. The method, boiled down: as §1
The target is the same in assay [17]. The assay can be described thus: Activation of PKC in human platelet assessed as phosphorylation of VASP at 0.1 uM measured after 10 mins by Western blot analysis. The procedure, abridged: as §3
Assay [18] deals with Protein kinase C alpha type (Homo sapiens) (UniProt P17252). The assay can be described thus: Induction of PKC-alpha translocation from cytosol to plasma membrane in human platelet at 0.1 uM measured after 1 min by Western blot analysis. The method, boiled down:
as §2

The target in assay [19] is T1, Protein kinase C (PKC) (Homo sapiens). The assay can be described thus: Activation of PKC in human platelet assessed as phosphorylation of MARCK at 0.1 uM measured after 10 mins by Western blot analysis. The method, boiled down: as §3
The target is the same in assay [20]. As to the kind of experiment: Activation of PKC in human platelet assessed as phosphorylation of p38 at 0.1 uM measured after 10 mins by Western blot analysis. The method, boiled down:
as §3

Sequence of Protein kinase C delta type (Homo sapiens) (Q05655 whole entry, looked up): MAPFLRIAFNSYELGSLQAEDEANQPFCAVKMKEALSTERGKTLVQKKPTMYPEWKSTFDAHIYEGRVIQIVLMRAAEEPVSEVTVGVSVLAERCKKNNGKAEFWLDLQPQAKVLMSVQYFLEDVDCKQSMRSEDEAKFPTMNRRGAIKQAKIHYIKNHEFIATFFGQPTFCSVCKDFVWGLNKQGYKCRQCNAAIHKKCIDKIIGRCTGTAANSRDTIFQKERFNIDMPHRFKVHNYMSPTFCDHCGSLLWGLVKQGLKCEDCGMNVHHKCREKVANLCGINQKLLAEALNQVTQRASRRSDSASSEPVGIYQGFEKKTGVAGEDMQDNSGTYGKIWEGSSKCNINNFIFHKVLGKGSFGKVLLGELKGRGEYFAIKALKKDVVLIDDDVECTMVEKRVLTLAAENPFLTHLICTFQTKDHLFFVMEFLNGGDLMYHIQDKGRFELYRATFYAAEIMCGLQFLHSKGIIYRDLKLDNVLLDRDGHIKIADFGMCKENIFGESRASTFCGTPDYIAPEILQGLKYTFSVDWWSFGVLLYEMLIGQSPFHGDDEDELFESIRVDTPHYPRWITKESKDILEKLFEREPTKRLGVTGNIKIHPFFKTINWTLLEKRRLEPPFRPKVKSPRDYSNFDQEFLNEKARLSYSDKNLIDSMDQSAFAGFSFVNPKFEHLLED
Sequence of Protein kinase C beta type (Homo sapiens) (P05771 2-671 limits assumed): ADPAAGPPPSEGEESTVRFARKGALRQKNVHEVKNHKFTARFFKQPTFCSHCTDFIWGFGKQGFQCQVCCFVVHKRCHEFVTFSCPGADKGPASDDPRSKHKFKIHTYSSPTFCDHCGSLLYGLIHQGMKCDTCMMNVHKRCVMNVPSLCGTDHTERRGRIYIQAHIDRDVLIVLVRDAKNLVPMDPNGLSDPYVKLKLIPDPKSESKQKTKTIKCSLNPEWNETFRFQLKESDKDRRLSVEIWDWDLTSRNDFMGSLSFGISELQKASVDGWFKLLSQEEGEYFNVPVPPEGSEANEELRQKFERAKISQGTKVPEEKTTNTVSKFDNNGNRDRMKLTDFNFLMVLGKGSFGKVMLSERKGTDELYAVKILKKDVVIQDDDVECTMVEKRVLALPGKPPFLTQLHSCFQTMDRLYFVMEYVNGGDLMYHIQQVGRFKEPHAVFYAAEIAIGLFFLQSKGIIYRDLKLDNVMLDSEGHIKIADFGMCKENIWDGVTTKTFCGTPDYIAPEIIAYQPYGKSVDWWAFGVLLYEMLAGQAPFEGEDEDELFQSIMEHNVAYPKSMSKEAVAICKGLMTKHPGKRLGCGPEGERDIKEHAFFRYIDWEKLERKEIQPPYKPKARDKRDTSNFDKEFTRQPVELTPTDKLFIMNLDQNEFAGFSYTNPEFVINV
Sequence of Protein kinase C theta type (Homo sapiens) (Q04759 whole entry, looked up): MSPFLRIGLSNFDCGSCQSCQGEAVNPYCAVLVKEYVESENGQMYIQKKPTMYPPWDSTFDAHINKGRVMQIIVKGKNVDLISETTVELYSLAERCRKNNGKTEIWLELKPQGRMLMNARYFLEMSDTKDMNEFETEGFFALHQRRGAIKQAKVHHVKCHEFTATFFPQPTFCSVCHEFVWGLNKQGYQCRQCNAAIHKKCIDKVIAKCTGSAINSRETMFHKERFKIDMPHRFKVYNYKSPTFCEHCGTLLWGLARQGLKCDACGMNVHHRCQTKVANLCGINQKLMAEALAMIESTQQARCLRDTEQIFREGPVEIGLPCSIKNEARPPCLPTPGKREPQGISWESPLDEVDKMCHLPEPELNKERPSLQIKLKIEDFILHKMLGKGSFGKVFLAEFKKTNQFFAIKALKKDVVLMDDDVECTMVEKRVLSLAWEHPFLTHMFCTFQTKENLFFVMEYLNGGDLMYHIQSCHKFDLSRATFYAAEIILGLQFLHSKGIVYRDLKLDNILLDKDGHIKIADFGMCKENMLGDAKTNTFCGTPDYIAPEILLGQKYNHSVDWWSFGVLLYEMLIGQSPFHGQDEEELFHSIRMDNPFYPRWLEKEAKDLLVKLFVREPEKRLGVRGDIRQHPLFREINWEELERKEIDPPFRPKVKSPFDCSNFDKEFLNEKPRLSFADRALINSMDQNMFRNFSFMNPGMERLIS

On to `C/C=C(/C)C(=O)OC[C@]1(C)[C@H]2[C@@H]3C=C(COC(C)=O)C[C@]4(O)C(=O)C(C)=C[C@H]4[C@@]3(O)[C@H](C)C[C@]21OC(=O)C(C)C`, for which the EC50 at Protein kinase C (PKC) was found to be 6.08 µM.
Turning to `CC(=O)O[C@@H]1[C@H]2[C@@H](OC(=O)c3ccccc3)[C@@H](C)C[C@]2(OC(C)=O)[C@@H](OC(C)=O)[C@]2(C)OC[C@]13C(=O)C=C[C@H](C(C)(C)OC(C)=O)[C@@H]23`, the result in assay [1] was inactive.
For the compound `CCCCCCCCCCCCCC(=O)O[C@@H]1[C@@H](C)[C@@]2(O)[C@@H](C=C(CO)C[C@]3(O)C(=O)C(C)=C[C@@H]23)[C@@H]2C(C)(C)[C@]12OC(C)=O`, the result in [2], in [4], in assay [7], in assay [10], in assay [11] and in assay [14] was inactive. In addition, the outcome in [16] was inactive. The outcome in [3], in [5], in [6], in assay [8], in assay [9] and in assay [12] was Active. Besides, the result in assay [13], in assay [15], in [17], in assay [18], in assay [19] and in [20] was Active.
On to `C=C1[C@H](OC(C)=O)CC(=O)C(C)(C)/C=C/[C@@H](C)C(=O)[C@@]2(OC(C)=O)C[C@@](C)(OC(=O)c3ccccc3)[C@H](OC(C)=O)[C@@H]2[C@H]1OC(C)=O`, for which the outcome in assay [1] was inactive.
Take `C=C1[C@H](OC(C)=O)CC(=O)C(C)(C)/C=C/[C@@H](C)C(=O)[C@@]2(OC(C)=O)C[C@@](C)(OC(C)=O)[C@H](OC(C)=O)[C@@H]2[C@H]1OC(C)=O`: the result in assay [1] was inactive.
On to `C/C=C(/C)C(=O)O[C@H]1C(C)=C[C@]23C(=O)[C@@H](C=C(CO)[C@@H](O)[C@]12O)[C@H]1[C@@H](C[C@H]3C)C1(C)C` [INGENOL MEBUTATE], for which the outcome in assay [3], in assay [6], in assay [8], in assay [9], in [12] and in [13] was Active. Further, the result in [15], in [17], in [18], in [19] and in assay [20] was Active. In addition, the EC50 on Protein kinase C (PKC) turned out to be 0.0725 µM.
In the case of `C/C=C(/C)C(=O)O[C@H]1C(C)=C[C@]23C(=O)[C@@H](C=C(C)[C@@H](O)[C@]12O)[C@H]1[C@@H](C[C@H]3C)C1(C)C`, the EC50 at Protein kinase C (PKC) worked out at 5.04 µM.
